Activity calls are given as the source filed them. The calls are words filed in the database; no cut-off is given here.
How the values were obtained:
[1] = system: AGS; test: Antiproliferative activity against human AGS cells assessed as reduction in cell viability measured after 3 days by Celltiter-Glo assay; type: functional, cell-based; details: for Activity: time 3.0 day; for IC50: 72 h
Procedure, shortened: (§1)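 Cells grown per supplier recommendations with 10% FBS plus penicillin/streptomycin and mycoplasma-checked. 800 cells per well in 384-well format, dosed the next day at the indicated concentrations; depending on the agent, dosing was once or daily. Viability was read by CellTiter-Glo luminescence after three days of treatment, with a 20 min incubation before reading.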

[2] = system: NCI-H358; test: Antiproliferative activity against human NCI-H358 cells assessed as reduction in cell viability measured after 3 days by Celltiter-Glo assay; type: functional, cell-based; details: for Activity: time 3.0 day; for IC50: NCI-H358, 72 h; procedure, shortened: as §1
[3] = biological target: Retinal rod rhodopsin-sensitive cGMP 3',5'-cyclic phosphodiesterase subunit delta (Homo sapiens) (UniProt O43924); test: Induction of PDE6D degradation in human CRBN-null MOLT4 cells at 8 to 200 nM incubated for 4 hrs by Immunoblotting analysis; type: cell-based; details: MOLT-4, dose 8-200 nM
[4] = biological target: DNA-binding protein Ikaros (Homo sapiens) (UniProt Q13422); test: Induction of IKZF1 degradation in human CRBN-null MOLT4 cells at 8 to 200 nM incubated for 4 hrs by Immunoblotting analysis; type: cell-based; details: MOLT-4, dose 8-200 nM
[5] = system: PaTu 8988t; test: Antiproliferative activity against human PaTu 8988t cells assessed as reduction in cell viability measured after 3 days by Celltiter-Glo assay; type: functional, cell-based; details: for Activity: time 3.0 day; for IC50: 72 h; procedure, shortened: as §1
[6] = system: MIA PaCa-2; test: Antiproliferative activity against human MIA PaCa-2 cells assessed as reduction in cell viability measured after 3 days by Celltiter-Glo assay; type: functional, cell-based; details: for Activity: time 3.0 day; for IC50: MIA PaCa-2, 72 h; procedure, shortened: as §1
[7] = biological target: T1, Cereblon/Casein kinase I alpha (Homo sapiens) (UniProt P48729+Q96SW2); test: Protac activity at CRBN/CK1alpha in human MOLT-4 cells assessed as induction of CK1alpha degradation at 1 microM measured after 4 hrs by Immunoblotting analysis; type: cell-based
Procedure, shortened: (§2)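 MOLT4 cells treated for 4 h, either at a single 1 µM screening dose or across a concentration series. Lysates were made in RIPA with protease/phosphatase inhibitors, and 20 μg protein was resolved by SDS-PAGE and transferred to nitrocellulose. PDE6D, IKZF1, IKZF3 and CK1α were immunoblotted against β-actin and detected with IRDye secondaries.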

[8] = biological target: T2, Protein cereblon/Zinc finger protein Aiolos (Homo sapiens) (UniProt Q96SW2+Q9UKT9); test: Protac activity at CRBN/IKZF3 in human MOLT-4 cells assessed as induction of IKZF3 degradation at 1 microM measured after 4 hrs by Immunoblotting analysis; type: cell-based; procedure, shortened: as §2
[9] = biological target: T3, Protein cereblon/Retinal rod rhodopsin-sensitive cGMP 3',5'-cyclic phosphodiesterase subunit delta (Homo sapiens, UniProt O43924+Q96SW2); test: Protac activity at CRBN/PDE6D in human MOLT-4 cells assessed as induction of PDE6D degradation at 1 microM measured after 4 hrs by Immunoblotting analysis; type: cell-based; procedure, shortened: as §2
Target sequence in this assay (O43924 whole entry, looked up): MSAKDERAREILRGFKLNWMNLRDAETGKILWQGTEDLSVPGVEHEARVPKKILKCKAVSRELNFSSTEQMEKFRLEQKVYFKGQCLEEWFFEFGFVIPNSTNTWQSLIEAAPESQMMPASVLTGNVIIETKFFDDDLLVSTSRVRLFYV
Target sequence in this assay (Q96SW2 whole entry, looked up): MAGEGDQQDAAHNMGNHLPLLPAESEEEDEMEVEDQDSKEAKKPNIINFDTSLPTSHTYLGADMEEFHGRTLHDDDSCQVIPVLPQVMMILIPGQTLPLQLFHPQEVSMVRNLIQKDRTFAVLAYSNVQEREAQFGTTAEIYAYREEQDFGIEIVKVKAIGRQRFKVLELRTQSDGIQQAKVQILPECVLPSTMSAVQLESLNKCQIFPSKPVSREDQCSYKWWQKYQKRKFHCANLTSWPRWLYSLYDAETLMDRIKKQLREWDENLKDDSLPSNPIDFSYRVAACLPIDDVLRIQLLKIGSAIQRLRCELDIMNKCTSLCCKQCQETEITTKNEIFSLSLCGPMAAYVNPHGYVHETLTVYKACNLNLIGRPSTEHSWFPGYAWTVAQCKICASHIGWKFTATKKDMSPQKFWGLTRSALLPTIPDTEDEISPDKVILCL

[10] = biological target: T4, Cereblon/Ikaros (Homo sapiens) (UniProt Q96SW2+Q13422); test: Protac activity at CRBN/IKZF1 in human MOLT-4 cells assessed as induction of IKZF1 degradation at 1 microM measured after 4 hrs by Immunoblotting analysis; type: cell-based; procedure, shortened: as §2
[11] = biological target: T3, Protein cereblon/Retinal rod rhodopsin-sensitive cGMP 3',5'-cyclic phosphodiesterase subunit delta; test: Protac activity at CRBN/PDE6D in human MM1.S cells assessed as induction of PDE6D degradation measured after 4 hrs by Immunoblotting analysis; type: cell-based
Procedure, shortened: (§3)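 Jurkat or MM.1S cells given the indicated concentrations, up to 1 µM, for 4 h. RIPA lysates (30 min on ice) with 20 μg protein per lane were separated by SDS-PAGE and transferred to nitrocellulose. Blots were probed for PDE6D, IKZF1 (1:1000), IKZF3 (1:1000) and CK1α, with β-actin control and IRDye fluorescent secondary detection.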

[12] = biological target: T3, Protein cereblon/Retinal rod rhodopsin-sensitive cGMP 3',5'-cyclic phosphodiesterase subunit delta; test: Protac activity at CRBN/PDE6D in human Jurkat cells assessed as induction of PDE6D degradation measured after 4 hrs by Immunoblotting analysis; type: cell-based; procedure, shortened: as §3
[13] = biological target: T3, Protein cereblon/Retinal rod rhodopsin-sensitive cGMP 3',5'-cyclic phosphodiesterase subunit delta; test: Protac activity at CRBN/PDE6D in human MOLT-4 cells assessed as induction of PDE6D degradation measured after 4 hrs by Immunoblotting analysis; type: cell-based; procedure, shortened: as §2
[14] = biological target: T4, Cereblon/Ikaros (Homo sapiens); test: Protac activity at CRBN/IKZF1 in human MOLT-4 cells assessed as induction of IKZF1 degradation at 250 nM measured after 4 hrs by proteome mass spectrometry
[15] = biological target: T2, Protein cereblon/Zinc finger protein Aiolos (Homo sapiens); test: Protac activity at CRBN/IKZF3 in human MOLT-4 cells assessed as induction of IKZF3 degradation at 250 nM measured after 4 hrs by proteome mass spectrometry
[16] = biological target: T2, Protein cereblon/Zinc finger protein Aiolos (Homo sapiens); test: Protac activity at CRBN/IKZF3 in human MM1.S cells assessed as induction of IKZF3 degradation measured after 4 hrs by Immunoblotting analysis; type: cell-based; procedure, shortened: as §3
[17] = biological target: T4, Cereblon/Ikaros (Homo sapiens); test: Protac activity at CRBN/IKZF1 in human Jurkat cells assessed as induction of IKZF1 degradation measured after 4 hrs by Immunoblotting analysis; type: cell-based; procedure, shortened: as §3
[18] = biological target: T4, Cereblon/Ikaros (Homo sapiens); test: Protac activity at CRBN/IKZF1 in human MM1.S cells assessed as induction of IKZF1 degradation measured after 4 hrs by Immunoblotting analysis; type: cell-based; procedure, shortened: as §3
[19] = biological target: T1, Cereblon/Casein kinase I alpha (Homo sapiens); test: Protac activity at CRBN/CK1alpha in human MM1.S cells assessed as induction of CK1alpha degradation at 40 nM measured after 4 hrs by Immunoblotting analysis; type: cell-based; procedure, shortened: as §3
[20] = biological target: T4, Cereblon/Ikaros (Homo sapiens); test: Protac activity at CRBN/IKZF1 in human MOLT-4 cells assessed as induction of IKZF1 degradation measured after 4 hrs by Immunoblotting analysis; type: cell-based; procedure, shortened: as §2
[21] = biological target: T2, Protein cereblon/Zinc finger protein Aiolos (Homo sapiens); test: Protac activity at CRBN/IKZF3 in human Jurkat cells assessed as induction of IKZF3 degradation measured after 4 hrs by Immunoblotting analysis; type: cell-based; procedure, shortened: as §3
[22] = biological target: T2, Protein cereblon/Zinc finger protein Aiolos (Homo sapiens); test: Protac activity at CRBN/IKZF3 in human MOLT-4 cells assessed as induction of IKZF3 degradation measured after 4 hrs by Immunoblotting analysis; type: cell-based; procedure, shortened: as §2

T2 sequence (Q96SW2 whole entry, looked up): as above
T2 sequence (Q9UKT9 whole entry, looked up): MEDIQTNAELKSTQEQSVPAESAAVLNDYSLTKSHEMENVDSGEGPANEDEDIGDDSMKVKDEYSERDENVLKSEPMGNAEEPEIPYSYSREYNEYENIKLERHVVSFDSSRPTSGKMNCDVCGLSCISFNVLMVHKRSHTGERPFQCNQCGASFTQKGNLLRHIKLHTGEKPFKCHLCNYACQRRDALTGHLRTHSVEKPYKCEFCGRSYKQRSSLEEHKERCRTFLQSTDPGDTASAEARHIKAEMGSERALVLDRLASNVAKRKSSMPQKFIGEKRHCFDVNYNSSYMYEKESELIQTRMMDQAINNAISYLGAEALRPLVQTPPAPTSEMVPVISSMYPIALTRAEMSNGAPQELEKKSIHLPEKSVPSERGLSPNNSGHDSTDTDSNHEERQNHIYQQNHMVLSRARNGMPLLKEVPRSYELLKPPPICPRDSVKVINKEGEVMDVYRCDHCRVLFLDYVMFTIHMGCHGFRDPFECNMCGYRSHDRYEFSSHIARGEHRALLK
T1 sequence (P48729 2-337 limits assumed): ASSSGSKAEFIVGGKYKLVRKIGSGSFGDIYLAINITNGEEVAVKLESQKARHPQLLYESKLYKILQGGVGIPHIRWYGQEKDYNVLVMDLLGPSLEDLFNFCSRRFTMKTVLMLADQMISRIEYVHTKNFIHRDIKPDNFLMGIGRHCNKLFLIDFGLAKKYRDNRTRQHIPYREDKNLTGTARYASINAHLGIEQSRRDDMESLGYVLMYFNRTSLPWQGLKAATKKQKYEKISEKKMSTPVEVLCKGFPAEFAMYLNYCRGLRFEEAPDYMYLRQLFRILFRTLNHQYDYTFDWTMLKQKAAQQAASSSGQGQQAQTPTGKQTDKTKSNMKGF
T1 sequence (Q96SW2 whole entry partner): as the sequence (Q96SW2 whole entry, looked up) above
Retinal rod rhodopsin-sensitive cGMP 3',5'-cyclic phosphodiesterase subunit delta (Homo sapiens), sequence (O43924 whole entry): as the sequence (O43924 whole entry, looked up) above
DNA-binding protein Ikaros (Homo sapiens), sequence (Q13422 whole entry): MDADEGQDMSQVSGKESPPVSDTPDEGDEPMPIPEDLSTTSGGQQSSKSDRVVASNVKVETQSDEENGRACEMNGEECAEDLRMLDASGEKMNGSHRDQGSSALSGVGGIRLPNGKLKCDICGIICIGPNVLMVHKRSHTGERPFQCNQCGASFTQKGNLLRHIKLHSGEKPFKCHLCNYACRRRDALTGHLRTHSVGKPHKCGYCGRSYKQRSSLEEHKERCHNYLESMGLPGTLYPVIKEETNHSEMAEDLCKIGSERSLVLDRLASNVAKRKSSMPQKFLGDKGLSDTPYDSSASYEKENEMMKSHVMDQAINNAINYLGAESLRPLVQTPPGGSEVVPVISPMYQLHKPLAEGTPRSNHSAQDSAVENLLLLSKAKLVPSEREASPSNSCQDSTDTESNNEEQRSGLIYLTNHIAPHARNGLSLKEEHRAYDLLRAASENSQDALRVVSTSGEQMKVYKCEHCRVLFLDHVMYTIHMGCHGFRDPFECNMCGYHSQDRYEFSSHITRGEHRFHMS

SMILES: COc1cscc1-c1cn(C2CCC(=O)NC2=O)nn1 (stereo unspecified)
- Activity [1]: inactive
- Activity [2]: inactive
- Activity [3]: inactive
- Activity [4]: inactive
- Activity [5]: inactive
- Activity [6]: inactive

SMILES: C=C(F)C(=O)N1CCN(c2nc(OC[C@@H]3CCCN3C)nc3c2CCN(c2cccc4cccc(Cl)c24)C3)C[C@@H]1CC#N [ADAGRASIB]
- IC50 [1]: 1.4 µM
- IC50 [2]: 0.006 µM
- IC50 [5]: 3 µM
- IC50 [6]: 0.004 µM

SMILES: CNc1nccc(CN([C@H]2CC[C@H](N)CC2)S(=O)(=O)c2ccc(S(=O)(=O)N(Cc3ccc(Cl)cc3)C3CCCC3)cc2)n1
- IC50 [1]: 1.2 µM
- IC50 [2]: 0.954 µM
- IC50 [5]: 1.2 µM
- IC50 [6]: 0.507 µM

SMILES: COc1c(-c2cn(C3CCC(=O)NC3=O)nn2)csc1C(=O)NC1CCCC1 (stereo unspecified)
- Activity [7]: 70%
- Activity [8]: inactive
- Activity [9]: inactive
- Activity [10]: inactive

SMILES: O=C1CCC(n2cc(-c3ccsc3)nn2)C(=O)N1 (stereo unspecified)
- Activity [1]: inactive
- Activity [2]: inactive
- Activity [7]: Active
- DC50 [11]: < 0.2 µM
- Activity [5]: inactive
- Activity [9]: Active
- DC50 [12]: < 0.2 µM
- DC50 [13]: < 0.2 µM
- Activity [6]: inactive

SMILES: COc1c(-c2cn(C3CCC(=O)NC3=O)nn2)csc1C(=O)N1CCCC1 (stereo unspecified)
- Activity [7]: 70%
- Activity [8]: inactive
- Activity [14]: inactive
- Activity [15]: inactive
- Activity [9]: inactive
- Activity [10]: inactive

SMILES: CSc1cscc1-c1cn(C2CCC(=O)NC2=O)nn1 (stereo unspecified)
- Activity [16]: inactive
- Activity [1]: inactive
- Activity [2]: inactive
- Activity [17]: inactive
- Activity [7]: inactive
- Activity [11]: Active
- Activity [18]: inactive
- Activity [8]: inactive
- Activity [5]: inactive
- Activity [19]: 50%
- Activity [9]: Active
- Activity [12]: Active
- Activity [20]: inactive
- Activity [13]: Active
- Activity [21]: inactive
- Activity [6]: inactive
- Activity [22]: inactive
- Activity [10]: inactive

Source: ChEMBL document CHEMBL5038641, “Development of PDE6D and CK1α Degraders through Chemical Derivatization of FPFT-2216” (J Med Chem, 2022)
